We go through eleven compounds from ChEMBL document CHEMBL1122425, “Synthesis and some pharmacological properties of [4-threonine,7-sarcosine]oxytocin, a peptide with high oxytocic potency, and of [4-threonine,7-N-methylalanine]oxytocin” (1983).

The species named for test [1] is Rattus norvegicus. Briefly: In vitro for uterotonic activity in the absence of Mg2+ ion by Munsick method. It counts as functional.
Test [2] is filed under the species Rattus norvegicus. Kind of test: In vitro for uterotonic activity in the presence of Mg2+ ion by Munsick method. In kind it is functional. The method, boiled down:
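Isolated uterus bath contains 0.5 mM Mg2+.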

Test [3] relates to Rattus norvegicus. Briefly: Evaluation of antidiuretic activity against ethanol-anesthetized rats. In kind it is functional, Urine. The method, boiled down:
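Rats water-loaded before assay, under ethanol anesthesia.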

The species entered for test [4] is Rattus norvegicus. Kind of test: Evaluation of milk ejecting activity. It counts as functional.
For test [5], the species on record is Rattus norvegicus. Briefly: Evaluation of vasopressor activity. It counts as functional.
Test [6] can be described thus: Ratio of Oxytocin to Antidiuretic activity. It counts as functional, Urine.
Test [7] in a line: Ratio of Oxytocin to Pressor activity. In kind it is functional.

With `CC[C@H](C)[C@@H]1NC(=O)[C@H](Cc2ccc(O)cc2)NC(=O)[C@@H](N)CSSC[C@@H](C(=O)N2CCC[C@H]2C(=O)N[C@@H](CC(C)C)C(=O)NCC(N)=O)NC(=O)[C@H](CC(N)=O)NC(=O)[C@H]([C@@H](C)O)NC1=O`, the Activity in the test filed under Rattus norvegicus [1] worked out at 923 U mg-1; in the test filed under Rattus norvegicus [2], 719 U mg-1; with Rattus norvegicus [3], 1.8 U mg-1; in the test filed under Rattus norvegicus [4] it was 543 U mg-1; in the test listed under Rattus norvegicus [5], 0.43 U mg-1. In addition, the Ratio in test [6] turned out to be 510.
As to `CC[C@H](C)[C@@H]1NC(=O)[C@H](Cc2ccc(O)cc2)NC(=O)[C@@H](N)CSSC[C@@H](C(=O)N2CCC[C@H]2C(=O)N[C@@H](CC(C)C)C(=O)NCC(N)=O)NC(=O)[C@H](CC(N)=O)NC(=O)[C@H](CCC(N)=O)NC1=O` [OXYTOCIN], the Activity amounted to 520 U mg-1 in the test listed under Rattus norvegicus [1], 486 U mg-1 in the test listed under Rattus norvegicus [2], 4 U mg-1 with Rattus norvegicus [3] and 474 U mg-1 in the test listed under Rattus norvegicus [4]. Further, in test [7], the Ratio was determined as 120.
Take `CC[C@H](C)[C@@H]1NC(=O)[C@@H](Cc2ccc(O)cc2)NC(=O)[C@H](N)CSSC[C@@H](C(=O)N2CCC[C@@H]2C(=O)N[C@@H](CC(C)C)C(=O)NCC(N)=O)NC(=O)[C@H](CC(N)=O)NC(=O)[C@@H]([C@H](C)O)NC1=O`: the Ratio in test [7] amounted to 2150.
Still for that read-out and setting: the same measure for `CC[C@H](C)[C@@H]1NC(=O)[C@@H](Cc2ccc(O)cc2)NC(=O)[C@H](N)CSSC[C@@H](C(=O)N(C)CC(=O)N[C@@H](CC(C)C)C(=O)NCC(N)=O)NC(=O)[C@H](CC(N)=O)NC(=O)[C@@H]([C@H](C)O)NC1=O`: greater than 2350.
As to `CC[C@H](C)[C@@H]1NC(=O)[C@H](Cc2ccc(O)cc2)NC(=O)[C@@H](N)CSSC[C@@H](C(=O)N(C)CC(=O)N[C@@H](CC(C)C)C(=O)NCC(N)=O)NC(=O)[C@H](CC(N)=O)NC(=O)[C@H]([C@@H](C)O)NC1=O`, the Activity in the test filed under Rattus norvegicus [1] is on record as 1173 U mg-1; in the test listed under Rattus norvegicus [2], 1561 U mg-1; with Rattus norvegicus [3], 0.037 U mg-1; in the test listed under Rattus norvegicus [4], 731 U mg-1; in the test filed under Rattus norvegicus [5], less than 0.5 U mg-1. In test [6], the Ratio is on record as 31700.
Take `CC[C@H](C)[C@@H]1NC(=O)[C@@H](Cc2ccc(O)cc2)NC(=O)[C@H](N)CSSC[C@@H](C(=O)N(C)CC(=O)N[C@@H](CC(C)C)C(=O)NCC(N)=O)NC(=O)[C@H](CC(N)=O)NC(=O)[C@@H](CCC(N)=O)NC1=O`: the Ratio in test [7] is greater than 1310.
For the compound `CC[C@H](C)[C@@H]1NC(=O)[C@H](Cc2ccc(O)cc2)NC(=O)[C@@H](N)CSSC[C@@H](C(=O)N(C)CC(=O)N[C@@H](CC(C)C)C(=O)NCC(N)=O)NC(=O)[C@H](CC(N)=O)NC(=O)[C@H](CCC(N)=O)NC1=O`, the Activity was 459 U mg-1 in the test filed under Rattus norvegicus [1]; 609 U mg-1 in the test filed under Rattus norvegicus [2]; 0.18 U mg-1 in the test on Rattus norvegicus [3]; 564 U mg-1 in the test filed under Rattus norvegicus [4]; less than 0.35 U mg-1 in the test filed under Rattus norvegicus [5]. The Ratio in test [6] stood at 2550.
Regarding `CC[C@H](C)[C@@H]1NC(=O)[C@H](Cc2ccc(O)cc2)NC(=O)[C@@H](N)CSSC[C@@H](C(=O)N(C)[C@@H](C)C(=O)N[C@@H](CC(C)C)C(=O)NCC(N)=O)NC(=O)[C@H](CC(N)=O)NC(=O)[C@H](CCC(N)=O)NC1=O`, the Activity in the test filed under Rattus norvegicus [1] is reported as 62 U mg-1; in the test listed under Rattus norvegicus [2], 184 U mg-1; with Rattus norvegicus [3] it was 0.12 U mg-1; in the test listed under Rattus norvegicus [4], 402 U mg-1; in the test listed under Rattus norvegicus [5], less than 0.35 U mg-1. The Ratio in test [6] came out at 516.
For the compound `CC[C@H](C)[C@@H]1NC(=O)[C@@H](Cc2ccc(O)cc2)NC(=O)[C@H](N)CSSC[C@@H](C(=O)N(C)[C@H](C)C(=O)N[C@@H](CC(C)C)C(=O)NCC(N)=O)NC(=O)[C@H](CC(N)=O)NC(=O)[C@@H](CCC(N)=O)NC1=O`, in test [7], the Ratio is greater than 177.
For `CC[C@H](C)[C@@H]1NC(=O)[C@@H](Cc2ccc(O)cc2)NC(=O)[C@H](N)CSSC[C@@H](C(=O)N(C)[C@H](C)C(=O)N[C@@H](CC(C)C)C(=O)NCC(N)=O)NC(=O)[C@H](CC(N)=O)NC(=O)[C@@H]([C@H](C)O)NC1=O`, the Ratio in test [7] is greater than 192.
Turning to `CC[C@H](C)[C@@H]1NC(=O)[C@H](Cc2ccc(O)cc2)NC(=O)[C@@H](N)CSSC[C@@H](C(=O)N(C)[C@@H](C)C(=O)N[C@@H](CC(C)C)C(=O)NCC(N)=O)NC(=O)[C@H](CC(N)=O)NC(=O)[C@H]([C@@H](C)O)NC1=O`, the Activity in the test listed under Rattus norvegicus [1] was 115 U mg-1; in the test filed under Rattus norvegicus [2], 219 U mg-1; in the test on Rattus norvegicus [3], 0.047 U mg-1; in the test listed under Rattus norvegicus [4], 243 U mg-1; in the test filed under Rattus norvegicus [5], less than 0.6 U mg-1. Besides, the Ratio in test [6] came out at 2450.
